Test results published in ChEMBL document CHEMBL4513216, “Probing the Open Global Health Chemical Diversity Library for Multistage-Active Starting Points for Next-Generation Antimalarials” (ACS Infect Dis, 2020).

Experiment: Toxicity liver stage against HepG2, at 10uM
Format: cell-based
Set-up: test concentration 10 uM, cell line HepG2-A16-CD81EGFP
Details: human, HepG2-A16-CD81EGFP cells; read-out: INHIBITION
Procedure, shortened: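 Uninfected HepG2-A16-CD81EGFP cells, 3 × 10^3 per well, 1536-well, plated on prespotted compound at 10 μM final, parasite-free screening media added to match infected plates; puromycin 10 μM positive, DMSO 0.5% negative; run in parallel with 48 h PbLuc assay at 37 °C, 5% CO2; viability by CellTiter-Glo luminescence, normalized to controls.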

Compound | cytotoxicity at 10 µM [%]
Cc1nnc(CN2CCOC(c3ccc(Cl)cc3)C2)o1 (stereo unspecified) | 5.33
Cc1cc(C)n(Cc2ccc(-c3noc(C(=O)NCCO)n3)cc2)n1 | -9.45
O=C(NCCc1c[nH]c2ccccc12)C1(n2cnnn2)CCCCC1 | -0.321
CCOC(=O)NCc1nn(CCN2CCCC2)c(=O)c2ccccc12 | 9.66
Cn1c2c(ccc1=O)CC(NC(=O)Cc1ccsc1)CC2 (stereo unspecified) | 4.08
C1CN(CC2CCOCC2)Cc2c(CN3CCOCC3)nnn2C1 | -143
c1coc(CN2CCn3c(CN4CCOCC4)nnc3C2)c1 | 9.1
O=S(=O)(C1CC1)N1CCC2(CC1)COC(COc1cccnc1)C2 (stereo unspecified) | 9.49
COc1cc(CC(O)CO)c(OC)c2c1OCO2 (stereo unspecified) | -9.96
O=C(CCn1cc(Cl)cn1)Nc1ncccn1 | -5.32
CSc1[nH]nc(NC(=O)c2ccncc2)c1C#N | 10.6
Cc1c2ncn(CC(=O)NC(C)C)c(=O)c2nn1C | -5.26
CS(=O)(=O)Nc1ccn(Cc2cccc(F)c2)n1 | 13.1
CCc1cc(=O)n(CC(=O)N2CCCC2)c(-c2ccc(F)cc2)n1 | 8.66
CNC(=O)c1cc(-c2ccccc2)nc2ncnn12 | -4.66
Cc1cc(C)nc(NC(=O)C(C)Oc2ccc3c(c2)OCO3)n1 (stereo unspecified) | -9.9
Cc1cc(=O)n(CC(=O)NCCC(C)C)c(-c2cccc(Cl)c2)n1 | -2.32
CC(=O)N1CCC(C(=O)N2CCC2c2nc(-c3ccc(C)s3)no2)CC1 (stereo unspecified) | 3.15
O=C(c1cncs1)N1CCC(c2cnccn2)CC1 | -23.2

Compound | cytotoxicity at 10 µM [%]
O=C(O)c1ccccc1-c1ccc(CN2CCCC(O)C2)cc1 (stereo unspecified) | -9.16
O=C(CCOc1ccc(Cl)cc1)NCCCn1cccn1 | -12.1
CN1CCC(O)(CNCc2ccc(F)c(C(F)(F)F)c2)CC1 | 3.08
O=C(CCn1ccnc1)N1CCCC(n2cncn2)C1 (stereo unspecified) | 0.0383
CCOCc1cccc(NCc2c[nH]nc2-c2cccnc2)c1 | -3.9
CN(C)c1ncccc1CNc1snc(Cl)c1C#N | -5.1
COc1cccc(Cc2nnc(SCCS(C)(=O)=O)o2)c1 | 2.72
CC1COCCN1c1ncnc2sccc12 (stereo unspecified) | 14.1
CCOCC(O)CN1CCN(C(=O)c2ccncc2)CC1 (stereo unspecified) | 10
Cc1ccc(C(=O)NCC2(O)CCOCC2)cc1F | 6.79
Cc1cc(C(=O)Nc2ccnc(OC3CCOC3)c2)c(C)o1 (stereo unspecified) | 6.66
CCCn1nc(C(=O)N(C)Cc2cnn(C)c2)ccc1=O | -143
Cc1n[nH]c(C2CN(C(=O)c3cc(C4CC4)on3)CCO2)n1 (stereo unspecified) | -9.63
Cc1ncsc1CNc1cccc(OCCN2CCCC2)c1 | -3.35
O=C(NCCSCc1ccc(Br)s1)C1CCCN(c2cnccn2)C1 (stereo unspecified) | 5.34
Cc1nnc(C(NS(=O)(=O)c2cc(C#N)ccc2C)C(C)C)[nH]1 (stereo unspecified) | 4.98
CC(C)(O)CSCCNC(=O)c1cc(F)ccc1F | -4.11
O=C(C1CCCN(Cc2ccccc2)C1)N1CCc2sccc2C1 (stereo unspecified) | 2.41
CNC(=O)NC(=O)CN1CCCN(CC(F)(F)F)CC1 | -2.37

Compound | cytotoxicity at 10 µM [%]
Cc1ncsc1CNC(=O)N1CCN(Cc2ccccc2)C[C@H]1C | -125
CSc1ccsc1C(=O)NS(=O)(=O)c1cnn(C)c1 | -5.35
CCc1nc(CN2CCCC2C(=O)NC)cs1 (stereo unspecified) | -3.09
NC(=O)CNC(=O)c1ccc(CNCc2ccc(Cl)cc2Cl)cc1 | -41.5
CCC(CC(=O)Nc1ccc2c(c1)CC(=O)N2)c1ccccc1 (stereo unspecified) | -1.06
FC(F)(F)c1n[nH]c2c1CN(Cc1cn3ccccc3n1)CC2 | 7.76
N#Cc1ccc(N2CCCN(CC(=O)N3CCNC(=O)C3)CC2)cc1 | 5.27
CNC(=O)Cc1noc(Cc2cccc(Br)c2)n1 | 1.06
Cc1csc(NC(=O)CN(C)CC2CCCN2c2cccnn2)n1 (stereo unspecified) | -5.82
CC(c1ccc(Cl)cc1)N1CCN(CCS(C)(=O)=O)CC1 (stereo unspecified) | -20.3
CCc1cnc(CN(C(C)=O)C2CCN(CCS(C)(=O)=O)C2)o1 (stereo unspecified) | -17.8
Cc1nc(C)n(CC2CCCCN2CC(=O)Nc2cccnc2)n1 (stereo unspecified) | -12.4
COCC(=O)N1CCc2nc(NC(C)C)nc(NC(C)C)c2CC1 | -104
Cc1ccc(CNC(=O)c2nc3c(n2C)CCN(c2ncccn2)C3)o1 | -119
COCC(=O)N1CCC2(CC1)c1ccccc1[C@@H](N1CCSCC1)[C@@H]2O | 4.58
CN(Cc1cc(C2CC2)on1)C(=O)C(c1cccnc1)N1CCCC1 (stereo unspecified) | -41.6
Cc1ccc(N2CCC(c3[nH]ncc3Cc3ccccc3)CC2)nn1 | -6.86
COCc1noc(-c2ccc(N3CCCCC3COC)nc2)n1 (stereo unspecified) | 1.69
